Source: PubChem (several laboratories)
C8 TRAIL sens – viability loss with TRAIL in NB7+C8 cells, primary screen, TRAIL sensitizer project, cell-based, ATPlite luminescence; inhibition (viability loss, TRAIL sensitization), % at 10 µM; 1% of 360,000 active; AID 624354, 2012;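 active = compounds causing at least 50% loss of cell viability in the single-dose screen, relative to plate controls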
HSP90 refold inh – HSP90 inhibitors, primary screen, cell lysate, luminescence. Rabbit reticulocyte lysate, luciferase refolding luminescence, 3 h. inhibition, % at 5.6 µM. 0.91% of 290,000 active. AID 1789, 2009;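 active = inhibition above the screen-wide mean plus 3 SD, computed separately per campaign, cut at about 16% in these data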;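 note: 0% = DMSO wells and 100% = 60 µM geldanamycin wells; inhibitors lower the luminescence because luciferase stays unfolded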
FLuc inh counter – firefly luciferase enzyme inhibitors, primary screen, artefact control for luciferase-based inhibitor screens, biochemical, luminescence, ATPLite. 1.5% of 200,000 active. 10 min. Luciferin 4-monooxygenase (Photinus pyralis), P08659. inhibition, % at 10 µM;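 active = inhibition above about 50% when tested at 10 µM, limit read from the data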
Target sequence (P08659 whole entry, looked up): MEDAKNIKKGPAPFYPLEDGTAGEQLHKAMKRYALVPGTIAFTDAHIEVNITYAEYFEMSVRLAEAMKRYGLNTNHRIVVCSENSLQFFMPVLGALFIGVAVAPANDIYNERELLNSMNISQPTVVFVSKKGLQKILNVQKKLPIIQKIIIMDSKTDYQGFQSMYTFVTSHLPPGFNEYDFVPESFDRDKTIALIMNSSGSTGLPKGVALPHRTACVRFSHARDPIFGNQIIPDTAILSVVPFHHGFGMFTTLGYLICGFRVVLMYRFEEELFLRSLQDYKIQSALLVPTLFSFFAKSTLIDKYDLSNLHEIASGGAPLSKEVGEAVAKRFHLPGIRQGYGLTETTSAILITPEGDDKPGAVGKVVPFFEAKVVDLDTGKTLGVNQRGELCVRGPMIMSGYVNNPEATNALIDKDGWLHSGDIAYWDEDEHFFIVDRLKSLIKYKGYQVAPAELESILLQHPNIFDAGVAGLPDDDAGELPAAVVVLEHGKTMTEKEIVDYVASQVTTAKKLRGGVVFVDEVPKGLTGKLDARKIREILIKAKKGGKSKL
FLuc stim CS – FLuc activators, initial screening, artefact control for FLuc-dependent activation tests, biochemical, ATPlite luminescence | Luciferin 4-monooxygenase (Photinus pyralis), P08659 | ATPlite luciferase biochemical, 10 min; 0 = ATP-free wells, 1 = DMSO control | activation factor at 10 µM | 200,000 tested, under 10 active;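 active = luciferase activation factor, scaled between plate controls, of at least 2 with compound at 10 µM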
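Assay system: Luciferase/luciferin detection reagent, cell-free biochemical luciferase assay / Also added: ATP substrate / Schedule: 10 min at ambient temperature / Measured by: luminescence measurement of luciferase light output / Benchmarks: low control with PBS replacing ATP, high control enzyme plus ATP without compound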
PPC-1+TRAIL kill – compounds killing PPC-1 cancer cells with TRAIL present, primary screen, TRAIL potentiator project, ATPLite luminescence, uHTS; PPC-1 cells + TRAIL, ATPLite viability luminescence; cell killing (% activity), % at 4 µM or 5 µM; 0.41% of 220,000 active; AID 1443, 2008;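 active = cell killing above 50% in the first pass at 4 µM, then a duplicate retest at 5 µM averaging 50% or more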;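 note: plate controls were cells with TRAIL plus DMSO for no effect and medium-only wells lacking cells for full effect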
* marks the source's active call; other numbers are inactive results; nt = not tested or not shown. Most compounds without a hit are left out; they make up all but 2% or so of the library.

SMILES	C8 TRAIL sens	HSP90 refold inh	FLuc inh counter	FLuc stim CS	PPC-1+TRAIL kill
CCOC(=O)c1nn(-c2ccccc2)cc1O	9.4	-0.7	nt	nt	18.0
Cc1nc(Nc2nc3ccccc3o2)nc(C)c1C	26.0	6.7	51.3*	0.5	20.2
O=[N+]([O-])c1ccc(-[n+]2ccc3ccccc3c2)c([N+](=O)[O-])c1	54.6*	nt	nt	nt	nt
Cc1noc(-c2ccc(Cl)cc2)c1C(=O)O/N=C(\N)c1ccc(C(C)(C)C)cc1	94.4*	-5.3	nt	nt	10.3
Cc1cc(C(=O)COC(=O)c2n[nH]c(=O)c3ccccc23)c(C)n1C	16.7	nt	nt	nt	nt
CCc1ccc2c(c1)NC(=O)C2(C)Cc1ccc(C(F)(F)F)nc1 (stereo not drawn)	5.4	nt	nt	nt	nt
Oc1c(CN2CCOCC2)cc(COCc2ccccc2)c2cccnc12	53.0*	4.6	-5.3	1.1	55.3*
O=C(O)COc1ccccc1/C=N/NC(=O)c1ccc(F)cc1	9.5	2.8	52.8*	0.5	14.9
Cc1cccc(C)c1NC(=O)c1nc(S(=O)(=O)Cc2ccccc2)ncc1Cl	22.8	3.3	nt	nt	nt
CC(C)(C)c1ccc(-c2cn(-c3ccc(Br)cc3)c3[n+]2CCCS3)cc1	55.1*	1.2	-5.0	1.1	49.1
CCOc1ccc(C(C)=O)cc1CN1C(=O)NC(C)(C2CC2)C1=O (stereo not drawn)	0.5	3.2	-3.8	1	-1.1
NNC(=O)c1cccc(COc2cccc(Br)c2)c1	-9.4	-1.2	-0.6	1	12.1
Cc1onc(-c2c(Cl)cccc2Cl)c1C(=O)ONC(=O)c1ccccc1	51.6*	1.3	nt	nt	2.6
Cc1cc(C(=O)O)c(C)n1-c1ccccc1	-14.9	0.0	-8.8	1.1	10.7
CC(C)C(=O)Nc1cccc(C(=O)OCC(=O)c2ccc(Cl)cc2Cl)c1	15.5	-3.2	53.7*	0.5	20.2
CCOC(=O)c1nnn2c1nc(Nc1cccc(C(F)(F)F)c1)c1ccccc12	59.3*	1.1	nt	nt	18.5
O=C(NC1CCCC1)C1c2ccccc2OCC(=O)N1CCc1ccccc1 (stereo not drawn)	-21.4	nt	nt	nt	nt
CCCCC1=NN2CCS(=O)(=O)N=C2S1	3.1	-3.5	2.8	1	14.2
O=c1cc(C(Cl)(Cl)Cl)oc2c1ccc1ccccc12	90.0*	-4.3	-2.5	1	17.2
Cc1ccc(C(=O)OCn2ncc(Cl)c(Cl)c2=O)cc1	93.8*	-0.6	-2.1	1	25.2
N#Cc1cccc(NC(=O)c2cc(C3CCCCN3C(=O)c3cccs3)on2)c1 (stereo not drawn)	-3.9	nt	nt	nt	nt
Cc1cc(/C=C2/SC(=O)N(CC(=O)N3CCOCC3)C2=O)c(C)n1-c1ccccc1F	3.4	1.1	86.7*	0.1	52.7*
Cc1ccc(-c2nn3c(C)nnc3s2)cc1NC(=O)c1ccc(-c2cccc(Cl)c2)o1	7.4	4.6	-4.3	1	27.1
CCCN1C(=O)c2cc(C(=O)Nc3ccc(OC)cc3OC)ccc2C1Nc1ccc(OC)cc1OC (stereo not drawn)	-11.1	0.1	-0.7	1	7.2
Cc1ccccc1CS(=O)(=O)c1ncc(Cl)c(C(=O)Nc2ccc(F)cc2)n1	91.7*	0.2	nt	nt	nt
SMILES	C8 TRAIL sens	HSP90 refold inh	FLuc inh counter	FLuc stim CS	PPC-1+TRAIL kill
COc1ccc(-n2[nH]c(C)cc2=O)cc1	-33.4	16.7*	-2.8	1	13.8
CNC(=O)C[C@@H]1C(=O)N(c2ccc(Br)cc2)CC1(C)C	-12.8	nt	nt	nt	nt
CC(C)COc1ccc(/C=C2/Sc3ccccc3C2=O)cc1	23.0	-1.8	57.3*	0.4	9.4
Cc1ccc(N/N=C(\C#N)C(=N)N2CCCCC2)cc1	14.2	3.4	nt	nt	28.2
N#C/C(=C\c1cc(Cl)cc(Cl)c1O)C(=O)NC1CCCCC1	54.1*	-2.4	-9.7	1.1	9.7
CCOc1cc(/C=N/N=C(/N)c2nonc2N)cc(Br)c1OCc1ccc(Cl)cc1	57.0*	1.0	-6.9	1.1	9.0
CCN1CCCC1CNC(=O)c1cc2cc(F)ccc2[nH]1 (stereo not drawn)	-19.2	2.1	nt	nt	nt
O=C(/C=C/c1ccco1)Nc1ccccn1	19.7	0.1	69.1*	0.3	28.8
O=C1C2C(C(=O)N1/N=C/c1ccc([N+](=O)[O-])o1)C1C=CC2C12CC2 (stereo not drawn)	9.6	0.6	-8.3	1.1	14.0
COc1ccccc1NC(=O)C1CC(C(C)C)OC1=O (stereo not drawn)	4.6	nt	nt	nt	nt
CC[n+]1c(/C=C/N(C)c2ccccc2)n(-c2ccccc2)c2ccc(-c3nc4ccccc4s3)cc21	91.1*	10.1	nt	nt	nt
